From ChEMBL document CHEMBL4689842, “EUbOPEN Chemogenomics Library wave 1” (2021)

Test system: Fibroblast
Assay: Multiplex assay against human fibroblast
Assay type: toxicity, cell-based
Method in brief: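 Compound was added to live cells that had been stained at seeding with Hoechst33342, BioTracker Green Microtubule Cytoskeleton Dye, MitoTracker Red and Annexin V Alexa Fluor 680, and imaging followed on a CQ1 microscope at 37°C and 5% CO2. CellPathfinder machine-learning gating divided cells into Hoechst high-intensity objects or normal cells, normal cells into healthy, pyknosed or fragmented nuclei, and pyknosed cells into mitotic or apoptotic. Tubulin, mitochondrial-mass and membrane-permeability phenotypes are per cents of healthy-nucleus cells.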

[1] = 12 h, 1 µM, compound concentration 1 uM, replicate 1
[2] = 12 h, 1 µM, compound concentration 1 uM, replicate 2
[3] = 12 h, 10 µM, compound concentration 10 uM, replicate 1
[4] = 12 h, 10 µM, compound concentration 10 uM, replicate 2
[5] = 24 h, 1 µM, compound concentration 1 uM, replicate 1
[6] = 24 h, 1 µM, compound concentration 1 uM, replicate 2
[7] = 24 h, 10 µM, compound concentration 10 uM, replicate 1
[8] = 24 h, 10 µM, compound concentration 10 uM, replicate 2
[9] = 48 h, 1 µM, compound concentration 1 uM, replicate 1
[10] = 48 h, 1 µM, compound concentration 1 uM, replicate 2
[11] = 48 h, 10 µM, compound concentration 10 uM, replicate 1
[12] = 48 h, 10 µM, compound concentration 10 uM, replicate 2

## Cc1cc(C)cc(-c2cnc3cc(Cl)c(-c4cccc(O)c4)cc3c2OCCCN)c1
[1]
  Population Apoptotic (%): 44%
  Population Fragmented Nuclei (%): 38%
  Population Healthy Nuclei (%): 26%
  Population Hoechst High Intensity Objects (%): 16%
  Population Membrane Permeable-Phenotype (%): 38%
  Population Mitochondria Different-Phenotype (%): 30%
  Population Mitotic Cells (%): 55%
  Population Normal (%): 83%
  Population Pyknosed Nuclei (%): 36%
  Population Tubulin-Different-Phenotype (%): 61%
  Total Cell Count: 60
[2]
  Population Fragmented Nuclei (%): 11%
  Population Healthy Nuclei (%): 72%
  Population Hoechst High Intensity Objects (%): 10%
  Population Membrane Permeable-Phenotype (%): 2%
  Population Mitochondria Different-Phenotype (%): 82%
  Population Normal (%): 90%
  Population Pyknosed Nuclei (%): 16%
  Population Tubulin-Different-Phenotype (%): 56%
  Total Cell Count: 68
[3]
  Population Apoptotic (%): 33%
  Population Fragmented Nuclei (%): 31%
  Population Healthy Nuclei (%): 10%
  Population Hoechst High Intensity Objects (%): 11%
  Population Membrane Permeable-Phenotype (%): 53%
  Population Mitochondria Different-Phenotype (%): 7%
  Population Mitotic Cells (%): 66%
  Population Normal (%): 88%
  Population Pyknosed Nuclei (%): 57%
  Population Tubulin-Different-Phenotype (%): 100%
  Total Cell Count: 135
[4]
  Population Apoptotic (%): 70%
  Population Fragmented Nuclei (%): 16%
  Population Healthy Nuclei (%): 32%
  Population Hoechst High Intensity Objects (%): 8%
  Population Membrane Permeable-Phenotype (%): 90%
  Population Mitochondria Different-Phenotype (%): 95%
  Population Mitotic Cells (%): 29%
  Population Normal (%): 91%
  Population Pyknosed Nuclei (%): 50%
  Total Cell Count: 60
[5]
  Population Apoptotic (%): 40%
  Population Fragmented Nuclei (%): 54%
  Population Healthy Nuclei (%): 22%
  Population Hoechst High Intensity Objects (%): 21%
  Population Membrane Permeable-Phenotype (%): 10%
  Population Mitochondria Different-Phenotype (%): 10%
  Population Mitotic Cells (%): 60%
  Population Normal (%): 78%
  Population Pyknosed Nuclei (%): 22%
  Population Tubulin-Different-Phenotype (%): 20%
  Total Cell Count: 56
[6]
  Population Apoptotic (%): 62%
  Population Fragmented Nuclei (%): 11%
  Population Healthy Nuclei (%): 75%
  Population Hoechst High Intensity Objects (%): 3%
  Population Membrane Permeable-Phenotype (%): 2%
  Population Mitochondria Different-Phenotype (%): 78%
  Population Mitotic Cells (%): 37%
  Population Normal (%): 96%
  Population Pyknosed Nuclei (%): 13%
  Population Tubulin-Different-Phenotype (%): 28%
  Total Cell Count: 66
[7]
  Population Apoptotic (%): 38%
  Population Fragmented Nuclei (%): 28%
  Population Healthy Nuclei (%): 16%
  Population Hoechst High Intensity Objects (%): 12%
  Population Membrane Permeable-Phenotype (%): 54%
  Population Mitochondria Different-Phenotype (%): 4%
  Population Mitotic Cells (%): 61%
  Population Normal (%): 87%
  Population Pyknosed Nuclei (%): 54%
  Population Tubulin-Different-Phenotype (%): 90%
  Total Cell Count: 149
[8]
  Population Apoptotic (%): 93%
  Population Fragmented Nuclei (%): 24%
  Population Healthy Nuclei (%): 3%
  Population Hoechst High Intensity Objects (%): 7%
  Population Membrane Permeable-Phenotype (%): 50%
  Population Mitochondria Different-Phenotype (%): 50%
  Population Mitotic Cells (%): 6%
  Population Normal (%): 92%
  Population Pyknosed Nuclei (%): 72%
  Population Tubulin-Different-Phenotype (%): 50%
  Total Cell Count: 63
[9]
  Population Apoptotic (%): 64%
  Population Fragmented Nuclei (%): 37%
  Population Healthy Nuclei (%): 33%
  Population Hoechst High Intensity Objects (%): 20%
  Population Membrane Permeable-Phenotype (%): 37%
  Population Mitochondria Different-Phenotype (%): 37%
  Population Mitotic Cells (%): 35%
  Population Normal (%): 80%
  Population Pyknosed Nuclei (%): 29%
  Population Tubulin-Different-Phenotype (%): 56%
  Total Cell Count: 60
[10]
  Population Apoptotic (%): 75%
  Population Fragmented Nuclei (%): 41%
  Population Healthy Nuclei (%): 54%
  Population Hoechst High Intensity Objects (%): 17%
  Population Membrane Permeable-Phenotype (%): 22%
  Population Mitochondria Different-Phenotype (%): 9%
  Population Mitotic Cells (%): 25%
  Population Normal (%): 82%
  Population Pyknosed Nuclei (%): 4%
  Population Tubulin-Different-Phenotype (%): 62%
  Total Cell Count: 117
[11]
  Population Apoptotic (%): 56%
  Population Fragmented Nuclei (%): 45%
  Population Healthy Nuclei (%): 28%
  Population Hoechst High Intensity Objects (%): 39%
  Population Membrane Permeable-Phenotype (%): 37%
  Population Mitochondria Different-Phenotype (%): 7%
  Population Mitotic Cells (%): 44%
  Population Normal (%): 60%
  Population Pyknosed Nuclei (%): 26%
  Population Tubulin-Different-Phenotype (%): 81%
  Total Cell Count: 157
[12]
  Population Apoptotic (%): 93%
  Population Fragmented Nuclei (%): 39%
  Population Healthy Nuclei (%): 43%
  Population Hoechst High Intensity Objects (%): 31%
  Population Membrane Permeable-Phenotype (%): 12%
  Population Mitochondria Different-Phenotype (%): 82%
  Population Mitotic Cells (%): 6%
  Population Normal (%): 68%
  Population Pyknosed Nuclei (%): 16%
  Population Tubulin-Different-Phenotype (%): 92%
  Total Cell Count: 129
